Measurements: ChEMBL document CHEMBL1145197 (J Med Chem, 2005)

Experiments:
Cannabinoid receptor 2 = Cannabinoid receptor 2 (Homo sapiens, UniProt P34972); assay: In vitro displacement of CP-55940 binding to human CB2 receptor expressed in CHO cells; assay type: cell-based
Summary of the method: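 Radioligand binding on CHO cells stably expressing recombinant human CB2 receptor; affinity given as Ki (nM).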

Cannabinoid receptor 1 [1] = molecular target: T1, Cannabinoid receptor 1 (Homo sapiens, UniProt P21554); assay type: cell-based, CHO
T1 sequence (P21554 whole entry): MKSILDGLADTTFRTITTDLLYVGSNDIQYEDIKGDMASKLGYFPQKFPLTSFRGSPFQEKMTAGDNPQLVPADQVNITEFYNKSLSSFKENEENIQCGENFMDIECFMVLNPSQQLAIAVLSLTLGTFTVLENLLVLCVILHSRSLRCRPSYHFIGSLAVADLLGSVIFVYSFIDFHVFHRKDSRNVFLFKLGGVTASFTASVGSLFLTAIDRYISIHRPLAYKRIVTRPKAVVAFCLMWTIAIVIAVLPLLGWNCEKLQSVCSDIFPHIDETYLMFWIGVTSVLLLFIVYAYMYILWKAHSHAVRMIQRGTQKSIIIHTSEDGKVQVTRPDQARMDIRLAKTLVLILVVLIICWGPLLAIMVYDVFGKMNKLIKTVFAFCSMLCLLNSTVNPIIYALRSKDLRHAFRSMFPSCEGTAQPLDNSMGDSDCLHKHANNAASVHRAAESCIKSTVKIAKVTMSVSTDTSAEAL

Rattus norvegicus = assay: In vivo effective dose to produce antagonism of CB agonist (CP-55940) induced hypotension in rat
Mus musculus = assay: In vivo effective dose to produce antagonism of CB agonist (WIN-55212) induced hypothermia in mouse
Cannabinoid receptor 1 [2] = molecular target: T1, Cannabinoid receptor 1; assay: In vitro cannabinoid receptor 1 antagonism of [3H]arachidonic acid release by CHO cells; assay type: functional, cell-based; conditions: read-out: pA2 (converted)
[3] = molecular target: ATP-dependent translocase ABCB1 (Homo sapiens, UniProt P08183); assay: Membrane passage was expressed as mean percentage of compound transported from bottom to top and from top to bottom at 3 hr after adding the compound; assay type: functional
Sequence of ATP-dependent translocase ABCB1 (P08183 whole entry): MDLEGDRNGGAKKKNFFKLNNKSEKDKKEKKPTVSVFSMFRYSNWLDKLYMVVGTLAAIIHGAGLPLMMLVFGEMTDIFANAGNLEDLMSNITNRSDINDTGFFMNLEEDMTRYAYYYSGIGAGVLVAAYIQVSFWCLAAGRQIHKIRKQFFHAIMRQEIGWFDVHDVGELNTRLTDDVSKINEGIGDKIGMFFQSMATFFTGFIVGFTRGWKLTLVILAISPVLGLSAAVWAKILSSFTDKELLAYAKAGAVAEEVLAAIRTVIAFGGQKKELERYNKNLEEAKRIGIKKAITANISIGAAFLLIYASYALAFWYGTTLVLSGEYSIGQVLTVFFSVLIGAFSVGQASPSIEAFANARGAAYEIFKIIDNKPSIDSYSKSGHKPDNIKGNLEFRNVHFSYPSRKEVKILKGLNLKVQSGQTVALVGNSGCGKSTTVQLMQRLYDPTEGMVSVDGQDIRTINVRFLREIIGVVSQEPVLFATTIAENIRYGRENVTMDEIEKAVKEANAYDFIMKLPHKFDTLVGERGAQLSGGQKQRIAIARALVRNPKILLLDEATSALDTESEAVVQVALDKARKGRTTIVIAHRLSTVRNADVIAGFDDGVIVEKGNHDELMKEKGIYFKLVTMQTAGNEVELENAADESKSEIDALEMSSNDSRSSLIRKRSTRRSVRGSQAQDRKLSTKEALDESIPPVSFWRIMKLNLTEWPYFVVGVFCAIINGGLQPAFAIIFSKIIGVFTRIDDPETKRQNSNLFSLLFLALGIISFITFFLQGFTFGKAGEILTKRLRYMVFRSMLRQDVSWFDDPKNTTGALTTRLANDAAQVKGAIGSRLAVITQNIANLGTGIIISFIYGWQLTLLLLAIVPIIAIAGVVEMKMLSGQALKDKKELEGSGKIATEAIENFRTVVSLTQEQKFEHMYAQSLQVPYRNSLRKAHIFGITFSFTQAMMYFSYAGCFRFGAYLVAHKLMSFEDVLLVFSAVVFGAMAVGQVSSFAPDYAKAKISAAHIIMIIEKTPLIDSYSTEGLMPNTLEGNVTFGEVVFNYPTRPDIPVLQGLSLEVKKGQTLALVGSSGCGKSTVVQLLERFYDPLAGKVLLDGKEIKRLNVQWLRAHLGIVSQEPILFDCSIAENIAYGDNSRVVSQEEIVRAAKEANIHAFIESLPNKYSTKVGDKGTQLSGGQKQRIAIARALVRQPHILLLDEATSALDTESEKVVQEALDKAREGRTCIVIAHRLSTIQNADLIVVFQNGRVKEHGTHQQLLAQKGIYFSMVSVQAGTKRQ

P-glycoprotein (ABCB1) = P-glycoprotein (ABCB1) (Homo sapiens, UniProt P08183); assay: P-glycoprotein (Pgp) factor was expressed as the ratio ofthe bottom to top transport and top to bottom transport; assay type: functional; conditions: not told
Sequence of P-glycoprotein (ABCB1) (P08183 whole entry): as above

Sequence of Cannabinoid receptor 2 (P34972 whole entry): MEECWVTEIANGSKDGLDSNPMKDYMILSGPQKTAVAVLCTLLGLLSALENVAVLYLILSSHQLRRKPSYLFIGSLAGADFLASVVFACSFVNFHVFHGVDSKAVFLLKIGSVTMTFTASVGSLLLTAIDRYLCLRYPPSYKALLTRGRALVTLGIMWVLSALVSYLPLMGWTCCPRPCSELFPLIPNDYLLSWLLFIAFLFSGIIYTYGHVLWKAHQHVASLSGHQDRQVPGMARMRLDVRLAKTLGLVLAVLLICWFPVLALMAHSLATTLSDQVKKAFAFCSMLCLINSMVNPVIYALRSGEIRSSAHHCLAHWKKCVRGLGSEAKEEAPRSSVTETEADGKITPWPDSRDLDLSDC

Ki (Cannabinoid receptor 2)	Ki (Cannabinoid receptor 1 [1])	Kb (Cannabinoid receptor 1 [2])	Structure (SMILES)	ED50 (Rattus norvegicus)	LED (Mus musculus)	Transport [3]	efflux ratio (P-glycoprotein (ABCB1))
3960 nM			Cc1c(C(=O)N2CCC(O)CC2)nc(-c2ccc(Cl)cc2Cl)n1-c1ccc(Cl)cc1				
634 nM	29 nM	2.51 nM	Cc1c(C(=O)NN2CCCCC2)nc(-c2ccc(Cl)cc2Cl)n1-c1ccc(C(F)(F)F)cc1				
696 nM	34 nM		Cc1c(C(=O)N2CCc3ccccc3C2)nc(-c2ccc(Cl)cc2Cl)n1-c1ccc(Cl)cc1				
489 nM	60 nM	3.16 nM	Cc1c(C(=O)NN2CCCCC2)nc(-c2ccc(Cl)cc2Cl)n1-c1ccc(Br)cc1				
765 nM	52 nM		Cc1c(C(=O)NN2CCCCC2)nc(-c2ccc(Cl)cc2Cl)n1-c1ccc(F)cc1				
326 nM	106 nM	2 nM	COc1ccc(-n2c(-c3ccc(Cl)cc3Cl)nc(C(=O)NN3CCCCC3)c2C)cc1				
505 nM	64 nM	2 nM	Cc1c(C(=O)NN2CCCCCC2)nc(-c2ccc(Cl)cc2Cl)n1-c1ccc(Cl)cc1				
160 nM	35 nM	0.794 nM	Cc1c(C(=O)NC2CCCCC2)nc(-c2ccc(Cl)cc2Cl)n1-c1ccc(Cl)cc1				
349 nM	35 nM		Cc1c(C(=O)NC2CCCCCC2)nc(-c2ccc(Cl)cc2Cl)n1-c1ccc(Cl)cc1				
3470 nM	399 nM	50.1 nM	Cc1c(C(=O)N[C@H]2CC[C@H](O)CC2)nc(-c2ccc(Cl)cc2Cl)n1-c1ccc(Cl)cc1				
4670 nM	> 1000 nM	63.1 nM	O=C(NN1CCCCC1)c1nc(-c2ccc(Cl)cc2)c(-c2ccc(Cl)cc2Cl)s1				
906 nM	36 nM	1.26 nM	O=C(NN1CCCCC1)c1nc(-c2ccc(Cl)cc2Cl)n(-c2ccc(Cl)cc2)c1CF				
815 nM	94 nM	2.51 nM	Cc1c(C(=O)OC(C)(C)C)nc(-c2ccc(Cl)cc2Cl)n1-c1ccc(Cl)cc1				
1980 nM	171 nM		Cc1c(C(=O)NCc2ccc(C(F)(F)F)cc2)nc(-c2ccc(Cl)cc2Cl)n1-c1ccc(Cl)cc1				
242 nM	333 nM	6.31 nM	Cc1c(C(=O)NOC(C)(C)C)nc(-c2ccc(Cl)cc2Cl)n1-c1ccc(Cl)cc1				
3300 nM	197 nM		Cc1c(C(=O)NN2CCOCC2)nc(-c2ccc(Cl)cc2Cl)n1-c1ccc(Cl)cc1				
357 nM	33 nM		Cc1c(C(=O)NC2CCCC2)nc(-c2ccc(Cl)cc2Cl)n1-c1ccc(Cl)cc1				
758 nM			Cc1c(C(=O)NN2CCCCC2)nc(-c2ccc(Cl)cc2Cl)n1-c1ccc(Cl)cn1				
1590 nM	30 nM		N#Cc1c(C(=O)NN2CCCCC2)nc(-c2ccc(Cl)cc2Cl)n1-c1ccc(Cl)cc1				
774 nM	27 nM		Cc1c(C(=O)NN2CCCC2)nc(-c2ccc(Cl)cc2Cl)n1-c1ccc(Cl)cc1				
2520 nM	828 nM	39.8 nM	CCN(CC)C(=O)c1nc(-c2ccc(Cl)cc2Cl)n(-c2ccc(Cl)cc2)c1C				
1410 nM	40 nM		Cc1c(C(=O)NN2CC3CCCC3C2)nc(-c2ccc(Cl)cc2Cl)n1-c1ccc(Cl)cc1 (stereo not given)				
746 nM	23 nM	3.98 nM	O=C(NN1CCCCC1)c1nc(-c2ccc(Cl)cc2Cl)n(-c2ccc(Cl)cc2)c1Br				
823 nM	27 nM	3.16 nM	O=C(NN1CCCCC1)c1nc(-c2ccc(Cl)cc2Cl)n(-c2ccc(Cl)cc2)c1Cl				
5440 nM	382 nM	25.1 nM	O=C(NN1CCCCC1)c1nc(-c2ccc(Cl)cc2)n(-c2ccc(Cl)cc2Cl)n1				
			Cc1c(C(=O)NN2CCCCC2)nn(-c2ccc(Cl)cc2Cl)c1-c1ccc(Cl)cc1 [RIMONABANT]	3.2 mg/kg	3 mg/kg	17.2%	

Structure (SMILES)	Ki (Cannabinoid receptor 2)	Ki (Cannabinoid receptor 1 [1])	Kb (Cannabinoid receptor 1 [2])	ED50 (Rattus norvegicus)	LED (Mus musculus)	Transport [3]	efflux ratio (P-glycoprotein (ABCB1))
O=C(NN1CCCCC1)c1cn(-c2ccc(Cl)cc2)c(-c2ccc(Cl)cc2Cl)n1	542 nM	23 nM		11.7 mg/kg	>30 mg/kg		
Cc1c(C(=O)NC2CC3CCC2C3)nc(-c2ccc(Cl)cc2Cl)n1-c1ccc(Cl)cc1 (stereo not given)	54 nM	19 nM	0.794 nM				
O=C(NN1CCCCC1)c1nc(-c2ccc(Cl)cc2Cl)c(-c2ccc(Cl)cc2)s1	5840 nM	227 nM	7.94 nM	> 30 mg/kg		8.3%	1.7
Cc1c(C(=O)NN2CCCCC2)nc(-c2ccc(Cl)cc2Cl)n1-c1ccc(Cl)cc1	608 nM		2.51 nM	2.4 mg/kg	10 mg/kg	24.2%	1.2
CCc1c(C(=O)NN2CCCCC2)nc(-c2ccc(Cl)cc2Cl)n1-c1ccc(Cl)cc1	430 nM	14 nM	1 nM	15.8 mg/kg	30 mg/kg		
Cc1c(C(=O)NN2CCCCC2)nc(-c2ccc(Cl)cc2)n1-c1ccc(Cl)cc1Cl	208 nM	403 nM	20 nM	> 30 mg/kg			
Cl.Cl.O=C(NN1CCCCC1)c1nc(-c2ccc(Cl)cc2Cl)n(-c2ccc(Cl)cc2)n1	3560 nM	356 nM	5.01 nM	23.6 mg/kg	>30 mg/kg	28.3%	1.5
